From ChEMBL document CHEMBL4190353, “Synthesis, structure-activity relationships and preliminary mechanism of action of novel water-soluble 4-quinolone-3-carboxamides as antiproliferative agents” (Eur J Med Chem, 2017)
The source made the active and inactive calls. The calls are words filed in the database; no cut-off is given here.

Experiments:
[1] = system: HCT-116; experiment: Induction of apoptosis in Bax-/- human HCT116 cells assessed as early apoptotic cells level pre-incubated with 20 uM pan-caspase inhibitor Z-VAD-FMK for 5 hrs followed by compound addition and further incubated for 48 hrs by Annexin V-FITC/PI staining based cytometry (reference value: 6.8%); format: functional; set-up: scale not given: the % may be the effect or the level left
[2] = system: HCT-116; experiment: Induction of apoptosis in human HCT116 cells assessed as early apoptotic cells level at 2 uM incubated for 24 hrs by Annexin V-FITC/PI staining based cytometry (reference value: 1.3%); format: functional
[3] = system: HCT-116; experiment: Induction of apoptosis in human HCT116 cells assessed as early apoptotic cells level incubated for 48 hrs by Annexin V-FITC/PI staining based cytometry (reference value: 1.1%); format: functional
[4] = system: HEp-2; experiment: Cytotoxicity against human Hep2 cells assessed as reduction in cell viability incubated for 24 hrs by MTT assay; format: functional, cell-based; conditions: HEp-2, 24 h
Method in brief: (§1)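 Cells were kept in McCoy's 5A with 10% fetal bovine serum, streptomycin and 100 units·mL⁻¹ penicillin at 37 °C under 5% CO₂/95% air. Viability was read by MTT optical density. IC50 is the concentration that lowers optical density by 50% relative to untreated cells. Values are means with SD of at least three independent determinations.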

[5] = system: HCT-116; experiment: Induction of apoptosis in human HCT116 cells assessed as late apoptotic cells level incubated for 48 hrs by Annexin V-FITC/PI staining based cytometry (reference value: 0.0%); format: functional
[6] = system: HCT-116; experiment: Induction of apoptosis in human HCT116 cells assessed as subG1 phase cells level at 4 uM incubated for 24 hrs by […]PI staining based cytometry (reference value: 1%); format: functional
Method in brief: (§2)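 Cells were treated for 24 h, then fixed in 75% ethanol at -20 °C overnight. RNA was digested with 0.2 mg/mL RNase A for 30 min at 37 °C. Cells were stained with 50 µg/mL PI for 30 min in the dark, and DNA content was read by flow cytometry.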

[7] = system: HCT-8; experiment: Cytotoxicity against human HCT8 cells assessed as reduction in cell viability incubated for 24 hrs by MTT assay; format: functional, cell-based; conditions: HCT-8, 24 h; method in brief: as §1
[8] = system: HCT-116; experiment: Induction of apoptosis in p53-/- human HCT116 cells assessed as viable cells level at 4 uM incubated for 48 hrs by Annexin V-FITC/PI staining based cytometry (reference value: 96.2%); format: functional
Method in brief: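 HCT116 p53-/- cells (Vogelstein line) in McCoy's 5A with 10% FBS, 37 °C, 5% CO2. Seeded at 5×10^5 in 6-well plates, treated with vehicle or 4 μM at 80% confluence. After treatment, trypsinised, washed twice in ice-cold PBS pH 7.4, and stained in binding buffer with Annexin V-FITC and PI for 15 min at room temperature in the dark. Read by flow cytometry.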

[9] = system: HCT-116; experiment: […] of ROS generation in human HCT116 cells at 8 uM incubated for 24 hrs by H2DCFDA dye based flow cytometry; format: functional, cell-based
Method in brief: (§3)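 HCT116 cells pre-treated 5 h with H2O, 7.5 mM L-NAC or 7.5 mM GSH, then exposed to compound for 24 h. Cells collected, washed twice in PBS, and resuspended in serum-free McCoy's 5A with 10 nM H2DCFDA for 20 min at 37 °C in the dark. After two PBS washes, relative ROS measured by flow cytometry.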

[10] = system: HCT-116; experiment: Induction of apoptosis in human HCT116 cells assessed as subG1 phase cells level at 2 uM incubated for 24 hrs by […]PI staining based cytometry (reference value: 1%); format: functional; method in brief: as §2
[11] = system: HCT-116; experiment: Induction of apoptosis in human HCT116 cells assessed as increase in cleaved PARP level at 4 to 8 uM incubated for 24 hrs by Western blot method; format: functional, cell-based
Method in brief: (§4)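 Lysates were made in SDS buffer (2% SDS, 50 mM Tris-HCl pH 6.8) and quantified by BCA. Equal protein was run on 10% SDS-PAGE and transferred to PVDF. Membranes were blocked in 5% milk, probed overnight at 4 °C for cleaved PARP (1:1000) with GAPDH (1:5000), and detected with HRP secondary antibody and ECL.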

[12] = system: HCT-116; experiment: Induction of apoptosis in human HCT116 cells assessed as viable cells level at 2 uM incubated for 24 hrs by Annexin V-FITC/PI staining based cytometry (reference value: 96.6%); format: functional
[13] = system: HCT-116; experiment: Induction of apoptosis in human HCT116 cells assessed as increase in cleaved PARP level incubated for 48 hrs by Western blot method; format: functional, cell-based; method in brief: as §4
[14] = system: HCT-116; experiment: […] of ROS generation in human HCT116 cells pre-treated with 7.5 mM GSH for […] followed by 8 uM compound addition and further incubated for 24 hrs by H2DCFDA dye based flow cytometry; format: functional, cell-based; method in brief: as §3
[15] = system: HCT-116; experiment: Inhibition of colony formation of p53-/- human HCT116 cells at 4 to 16 uM incubated for 24 hrs by crystal violet staining based photography; format: functional, cell-based
Method in brief: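 Cells (HCT116, RKO, HCT116 p53-/-, HCT116 Bax-/-) seeded at 300 per well in 12-well plates for 48 h, then treated 24 h. Drug medium replaced with fresh medium; about 10 days later colonies stained 15 min with crystal violet, photographed and counted. Run in triplicate.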

[16] = system: HCT-116; experiment: Induction of apoptosis in human HCT116 cells assessed as G1 phase cells level at 4 uM incubated for 24 hrs by […]PI staining based cytometry (reference value: 65.2%); format: functional; method in brief: as §2
[17] = system: HCT-116; experiment: Induction of apoptosis in p53-/- human HCT116 cells assessed as increase in cleaved PARP level at 4 to 16 uM by Western blot method; format: functional, cell-based; method in brief: as §4
[18] = system: HCT-116; experiment: Induction of apoptosis in human HCT116 cells assessed as increase in cleaved PARP level pre-treated with 7.5 mM L-NAC for 6 hrs followed by 4 to 8 uM compound addition and further incubated for 24 hrs by Western blot method; format: functional, cell-based
Method in brief: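 HCT116 cells were pretreated with H2O or 7.5 mM L-NAC for 6 h, then exposed to 0, 4 or 8 µM for 24 h. Lysates were made in SDS buffer and run on 10% SDS-PAGE. Blots were probed for cleaved PARP (1:1000) with GAPDH (1:5000) as control, and detected by ECL.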

[19] = system: HCT-116; experiment: Induction of apoptosis in Bax-/- human HCT116 cells assessed as viable cells level pre-incubated with 20 uM pan-caspase inhibitor Z-VAD-FMK for 5 hrs followed by compound addition and further incubated for 48 hrs by Annexin V-FITC/PI staining based cytometry (reference value: 92.9%); format: functional
[20] = system: HCT-116; experiment: Induction of apoptosis in Bax-/- human HCT116 cells assessed as increase in cleaved PARP level at 4 to 16 uM by Western blot method; format: functional, cell-based; method in brief: as §4
[21] = system: HCT-116; experiment: Induction of apoptosis in human HCT116 cells assessed as viable cells level at 4 uM incubated for 24 hrs by Annexin V-FITC/PI staining based cytometry (reference value: 96.6%); format: functional
[22] = system: HepG2; experiment: Cytotoxicity against human HepG2 cells assessed as reduction in cell viability incubated for 24 hrs by MTT assay; format: functional, cell-based; conditions: HepG2, 24 h; method in brief: as §1
[23] = system: HCT-116; experiment: […] of ROS generation in human HCT116 cells pre-treated with 7.5 mM L-NAC for […] followed by 8 uM compound addition and further incubated for 24 hrs by H2DCFDA dye based flow cytometry; format: functional, cell-based; method in brief: as §3
[24] = Solubility in water; format: physicochemical

## CCN(CC)CCCNC(=O)c1cn(CCCc2ccccc2)c2cc(Cl)ccc2c1=O.Cl
[1]
  Activity: 10.2%
[2]
  Activity: 18.2%
[3]
  Activity: 29.4%
[4]
  IC50: 3.53 µM
[5]
  Activity: 3.2%
[6]
  Activity: 14.2%
[7]
  IC50: 6.82 µM
[8]
  Activity: 72.1%
[9]
  inhibition: Active
[10]
  Activity: 6.5%
[11]
  Activity: Active
[12]
  Activity: 79.3%
[13]
  Activity: Active
[14]
  inhibition: inactive
[15]
  inhibition: Active
[16]
  Activity: 42.4%
[17]
  Activity: Active
[18]
  Activity: inactive
[19]
  Activity: 87.7%
[20]
  Activity: Active
[21]
  Activity: 52.7%
[22]
  IC50: 3.94 µM
[23]
  inhibition: inactive
[24]
  solubility: > 10000 µg/mL
